Screening results (PubChem)
WT yeast gro inh: growth inhibition of WT yeast, mitochondrial fusion screen; inhibition, % at 10 µM; hit rate 2.1% among 190,000; mitochondrial fusion phenotypic screen, WT strain; in the data active means inhibition above about 58%; tested in S. cerevisiae
BB579 growth dn: reduces growth of yeast BB579 in restrictive medium; S. cerevisiae BB579 growth, OD615, 48 h; inhibition, % at 10 µM; hit rate 0.51% among 140,000; AID 804;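 active means inhibition above a set limit, 3 SD over the mean compound inhibition, cut at about 44% in these data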
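Detection: OD615 turbidity measurement; Material: Saccharomyces cerevisiae DeaD strain BB579, replicative lifespan model yeast; Timing: 48 h exposure, 30 °C; Doses: single 10 µM dose; Medium: CSMM-D restrictive synthetic medium containing dextrose (glucose); Controls: amphotericin B at 10 µg/mL as positive control.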
Yeast lifespan up: extends the lifespan of yeast; AID 775; hit rate 0.68% among 130,000; S. cerevisiae growth with nicotinamide, OD615; deaD strain in restrictive glucose medium; inhibition of the nicotinamide effect, % at 10 µM;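 active means inhibition above a set limit, placed 3 SD over the median of all compounds, cut at about 26% in these data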;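 further: 0% = nicotinamide-treated wells and 100% = cells grown without nicotinamide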
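Assay system: DeaD-strain S. cerevisiae. Medium: CSMM-D glucose medium, restrictive. Reagent: nicotinamide, 1.5 mM, co-present with compound. Compound: 10 µM single point, 0.25% DMSO. Schedule: culture preincubation 4 h, compound exposure 48 h, both 30 °C. Detection: absorbance at 615 nm.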
RAM network inh: inhibitors of the yeast RAM network | S. cerevisiae dse1pr::URA3 reporter, 5-FOA growth OD615, 2 d; analog-sensitive cbk1-as2 kinase mutant strain | inhibition, % at 50 µM | hit rate 1.8% among 190,000 | AID 868;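 active means inhibition above a set limit, 3 SD over mean compound inhibition, cut at about 8.4% in these data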;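 further: 0% = DMSO-only wells with no growth and 100% = 10 µM 1-NA-PP1 full growth; inhibition rescues growth on 5-FOA so higher OD means more RAM inhibition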
* = called active by the depositor; nt = no result given. Hits are enriched below; roughly 4.3% of the tested compounds scored in any of these assays.

SMILES	WT yeast gro inh	BB579 growth dn	Yeast lifespan up	RAM network inh
c1ccc(C2=Nn3c(nnc3-c3cc(-c4ccccc4)n[nH]3)SC2)cc1	-0.8	-3.9	-4.5	8.6*
Cc1ccc2occ(C(=O)c3ccco3)c(=O)c2c1	0.1	-50.4	57.5	0.8
C/C(=N\Nc1nc2c(s1)CCCC2)c1ccccc1	43.1	62.9*	-19.3	-0.4
CC(C)(C)NC(=O)C(=O)NCCC1=CCCCC1	-5.2	-29.0	7.2	2.6
Cc1cc2ccccc2n1CCNC(=O)C(C)Oc1ccccc1 (centres undefined)	8.8	-21.7	-12.5	8.7*
O=C(NCC1CCCO1)C(=Cc1cccc([N+](=O)[O-])c1)C(=O)NCC1CCCO1 (centres undefined)	5.9	-8.7	7.6	0.8
Cc1nn(-c2cc(N3CCCCC3)ccc2N)c(=O)c2ccccc12	1.5	-18.4	nt	-1.4
O=C(O)C(Cc1ccccc1)n1c(=S)[nH]c2ccccc2c1=O (centres undefined)	-4.0	nt	nt	1.1
Cc1ccc(Oc2cc(NC(=O)CCCn3nc([N+](=O)[O-])cc3C)cc([N+](=O)[O-])c2)cc1	37.2	-41.3	0.5	9.5*
N#C/C(=N\Nc1ccccc1[N+](=O)[O-])C(=N)N1CCCCC1	5.8	nt	nt	0.4
COc1ccccc1/C=N/N(C(C)=O)c1nc(-c2ccc(F)cc2)cs1	-11.2	-26.1	-14.1	3.4
NC(=O)c1ccsc1NC(=O)Cc1ccc([N+](=O)[O-])cc1	-4.1	nt	nt	-0.1
C#CCNC(=O)C1=C[C@H](C)[C@@H](CCCO)[C@H](OCC)O1	4.2	nt	nt	0.9
CC1C/C(=N\NC(=O)c2cccnc2)CC(C)(C)C1 (centres undefined)	-0.5	nt	nt	1.8
C/C(=N\Nc1nc2ccccc2s1)c1ccc(Br)s1	94.3*	nt	nt	2.0
COc1ccc(CNCC(O)(c2ccccc2)c2ccc(Cl)cc2)cc1 (centres undefined)	-6.5	-51.6	-10.9	0.5
COc1ccc(N(C(=O)COc2cccc(C)c2)S(=O)(=O)c2ccc(C)cc2)cc1	7.8	-43.8	19.0	9.7*
Cc1ccc(-c2nc3cc(NS(=O)(=O)c4ccc(C)cc4)ccc3o2)cc1	73.3*	-60.1	-6.5	5.8
c1ccc(-c2nnc(-c3ccccn3)nc2NC2CCCCC2)cc1	63.2*	94.0*	-17.9	-0.8
CN(C)c1ccc(C(CNS(=O)(=O)c2ccc(F)c(F)c2)c2c[nH]c3ccccc23)cc1 (centres undefined)	74.1*	-44.2	1.6	1.4
Cc1nn(CC(=O)NCCCc2ccccc2)c(C)c1[N+](=O)[O-]	-13.8	nt	nt	4.1
Cc1cccc(C(=O)NC(=S)NNC(=O)COc2ccc(Cl)cc2)c1	64.2*	nt	nt	3.1
NS(=O)(=O)c1ccc(N/C=C\C(=O)c2ccc3ccccc3c2)cc1	2.4	-46.4	3.2	5.0
CCOC(=O)N1CCC(=NNC(=O)c2ccccc2F)CC1	9.7	1.8	4.9	1.0
COc1cccc(CN(C)c2nc(-c3cccs3)nc3ccccc23)c1	66.2*	-27.8	-4.2	-0.4
SMILES	WT yeast gro inh	BB579 growth dn	Yeast lifespan up	RAM network inh
COc1ccc(NC(=S)NCCc2ccc(S(N)(=O)=O)cc2)c(OC)c1	-16.2	nt	nt	0.0
O=c1oc(-c2ccc([N+](=O)[O-])cc2)nc2ccc(O)cc12	-10.3	nt	nt	1.4
Cc1sc(NC(=O)c2ccco2)c(C(c2cccnc2)N2CCN(c3ccc(F)cc3)CC2)c1C (centres undefined)	55.9	-3.3	0.4	8.4*
O=C(NC(=S)Nc1ccc(Cl)cn1)C(c1ccccc1)c1ccccc1	72.5*	-1.9	-11.2	4.1
Cc1cccc(OCC(=O)Nc2ccc(C(=O)c3ccc(C(=O)O)cc3)cc2)c1	5.7	nt	nt	3.5
O=[N+]([O-])c1ccc(Oc2cccc3cccnc23)c([N+](=O)[O-])c1	62.6*	-52.6	1.2	0.5
COCCCn1c(SCC(=O)c2ccccc2)nc2ccccc2c1=O	-10.1	nt	nt	5.9
O=C(Nc1ccc(Cl)cc1)c1ccc2c(c1)OCO2	80.0*	-15.9	-25.6	0.8
O=C(c1cc2ccccc2o1)N1CCN(c2ccccc2Cl)CC1	75.1*	-80.9	-11.2	6.0
CCNc1nc(NC(C)C)nc(N(C#N)CCOc2ccc(Cl)cc2Cl)n1	80.0*	-41.5	-9.0	2.5
CCOC(=O)C(C)Sc1nnc(Cc2cc(=O)[nH]c(=O)[nH]2)n1-c1ccc(Cl)cc1 (centres undefined)	11.8	-4.5	-4.7	-0.3
N#Cc1nc(-c2ccco2)oc1N1CCC(Cc2ccccc2)CC1	28.6	-14.2	-13.4	9.7*
Nc1cc(=O)[nH]c(N2CCN(c3ccccc3)CC2)n1	2.1	nt	nt	1.4
O=C(NC(Cc1c[nH]c2ccccc12)C(=O)Nc1ccc(F)c([N+](=O)[O-])c1)c1cccs1 (centres undefined)	-9.9	-52.2	0.0	1.9
Cc1ccc(NC(=O)c2cc(C)n(-c3cccc(C)c3)c2C)cc1	61.6*	-39.2	-0.4	6.7
CC[n+]1ccccc1/C=C/c1ccc(N(C)C)cc1	2.3	nt	nt	0.5
COC(=O)c1ccc(-c2ccco2)n1Cc1nc(-c2ccc(OC)c(OC)c2)oc1C	11.9	-78.2	-1.9	8.4*
COc1ccc(C(=O)C(OC(=O)c2ccccc2Cl)c2ccccc2)cc1 (centres undefined)	-6.0	-37.4	3.5	10.7*
Cc1cc(-c2ccccc2)nc(-c2ccccc2)c1C	77.5*	nt	nt	1.2
Cc1ccc(S(=O)(=O)n2cnc3cc([N+](=O)[O-])ccc32)cc1C	1.9	-26.1	-18.8	1.2
COc1cc(N=c2ssnc2Cl)cc(OC)c1	9.6	-19.5	-8.5	-1.3
CCN1CCN(CCNC(=O)c2ccc(/C=C3\Sc4ccccc4N(Cc4ccccc4F)C3=O)cc2)CC1	77.2*	nt	nt	-1.5
CCOc1cc2[nH]c(=S)n(CCC(=O)NCc3ccco3)c(=O)c2cc1OCC	10.4	nt	nt	3.8
CCCN(CC(=O)Nc1ccccc1Br)CC(=O)Nc1ccc(F)c(F)c1F	2.5	-22.8	5.3	1.5
CC(=O)Nc1ccccc1NS(=O)(=O)c1ccc(Cl)cc1	14.1	-61.5	2.3	-1.0
SMILES	WT yeast gro inh	BB579 growth dn	Yeast lifespan up	RAM network inh
COc1cc(/C=C2\SC(=S)NC2=O)ccc1OS(=O)(=O)c1ccccc1	79.2*	-28.0	1.8	4.9
COCCCNC(=O)COc1ccc(S(=O)(=O)NCc2ccccc2)cc1Cl	9.9	-21.3	10.9	1.5
O=C(C[n+]1cccc(NC(=O)c2ccccc2)c1)c1ccc(NC(=O)c2ccccc2)cc1	8.0	-69.4	-9.7	11.3*
CC1CCCN(C(=O)Cc2cn(Cc3cccc(Cl)c3)c3ccccc23)C1 (centres undefined)	72.6*	-12.8	2.4	6.0
CCN1c2ccccc2-c2nc3ccccc3n2C1c1cccs1 (centres undefined)	64.4*	-35.5	-4.1	1.6
CN1C(=O)C(C(=O)Nc2ccccc2F)c2ccccc21 (centres undefined)	-13.3	-13.8	44.5*	0.3
